Legend:
Type in all cases: functional
[1] = system: Rattus norvegicus; assay: Inhibition of egg albumin-induced allergic bronchospasm in sensitized, spontaneously breathing and anesthesized Harlan-Wistar rat assessed as drop in pulmonary arterial blood pressure at 2 mg/kg, iv administered 1 min prior to antigen challenge (reference value: 36.4 +/- 3.5 %)
In short: (§1)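 Male Harlan-Wistar rats (225–275 g) were sensitized with EA im (1 mg/rat) plus pertussis vaccine ip. After 13–15 days they were urethane-anesthetized (1.5 g/kg ip). Drug was given intraduodenally in methocel or iv in saline, then EA 2 mg/rat iv. Pulmonary ventilation pressure and mean arterial pressure were recorded. Individual responses were compared with a separate vehicle-control group mean; 4–15 rats/group.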

[2] = system: Rattus norvegicus; assay: Inhibition of egg albumin-induced allergic bronchospasm in sensitized, spontaneously breathing and anesthesized Harlan-Wistar rat assessed as drop in mean arterial blood pressure at 2 mg/kg, iv administered 1 min prior to antigen challenge (reference value: 49.7+/- 1.9 %); in short: as §1
[3] = system: Rattus norvegicus; assay: Inhibition of egg albumin-induced allergic bronchospasm in sensitized, spontaneously breathing and anesthesized Harlan-Wistar rat assessed as inhibition of control allergic bronchospasm response at 2 mg/kg, iv administered 1 min prior to antigen challenge; in short: as §1
[4] = system: Mast cell; assay: Inhibition of histamine release in Sprague-Dawley rat peritoneal mast cells at 20 uM after 10 mins by fluorimetry relative to control
In short: (§2)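 Peritoneal lavage cells from male Sprague–Dawley rats (200–300 g) were sensitized for 2 h at 37 °C in rat anti-EA serum with heparin. Cells were resuspended in buffered HBSS and challenged with EA. Drug was added together with antigen. After 10 min incubation, histamine was measured fluorimetrically. % inhibition was calculated versus release without drug.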

[5] = system: Mast cell; assay: Inhibition of histamine release in Sprague-Dawley rat peritoneal mast cells at 1.25 uM after 10 mins by fluorimetry relative to control; in short: as §2
[6] = system: Rattus norvegicus; assay: Antiallergic activity against egg albumin-induced anaphylaxis in iv dosed sensitized rat compound administered 15 mins prior to antigen challenge as single dose by passive cutaneous anaphylaxis test
In short: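 Male Sprague–Dawley or Wistar rats (100–150 g) were passively sensitized by two intradermal dilutions of rat anti-egg-albumin serum, which was mainly IgE and raised with EA im (10 mg/kg) plus killed pertussis vaccine iv. After 48 h, drug or vehicle was given. Rats were then challenged iv with EA plus Evans Blue (25 mg/kg each). Spot diameter was read 20–30 min later; ≥5 rats/compound. % inhibition was calculated versus control mean diameter.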

[7] = system: Mast cell; assay: Inhibition of histamine release in Sprague-Dawley rat peritoneal mast cells at 5 uM after 10 mins by fluorimetry relative to control; in short: as §2
[8] = system: Rattus norvegicus; assay: Inhibition of egg albumin-induced allergic bronchospasm in sensitized, spontaneously breathing and anesthesized Harlan-Wistar rat assessed as inhibition of control allergic hypotension response at 2 mg/kg, iv administered 1 min prior to antigen challenge; in short: as §1
[9] = system: Rattus norvegicus; assay: Inhibition of egg albumin-induced allergic bronchospasm in sensitized, spontaneously breathing and anesthesized Harlan-Wistar rat assessed as inhibition of control allergic hypotension response at 50 mg/kg administered intraduodenally 15 min prior to antigen challenge; conditions: route intraduodenal; in short: as §1
[10] = system: Rattus norvegicus; assay: Inhibition of egg albumin-induced allergic bronchospasm in sensitized, spontaneously breathing and anesthesized Harlan-Wistar rat assessed as drop in pulmonary arterial blood pressure at 12.5 mg/kg administered intraduodenally 15 min prior to antigen challenge (reference value: 32.2 +/- 4.7 %); conditions: route intraduodenal; in short: as §1
[11] = system: Rattus norvegicus; assay: Inhibition of egg albumin-induced allergic bronchospasm in sensitized, spontaneously breathing and anesthesized Harlan-Wistar rat assessed as drop in mean arterial blood pressure at 50 mg/kg administered intraduodenally 15 min prior to antigen challenge (reference value: 46.3 +/- 3.5 %); conditions: route intraduodenal; in short: as §1
[12] = system: Rattus norvegicus; assay: Inhibition of egg albumin-induced allergic bronchospasm in sensitized, spontaneously breathing and anesthesized Harlan-Wistar rat assessed as inhibition of control allergic hypotension response at 1.56 mg/kg administered intraduodenally 15 min prior to antigen challenge; conditions: route intraduodenal; in short: as §1
[13] = system: Rattus norvegicus; assay: Inhibition of egg albumin-induced allergic bronchospasm in sensitized, spontaneously breathing and anesthesized Harlan-Wistar rat assessed as inhibition of control allergic bronchospasm response at 6.25 mg/kg administered intraduodenally 15 min prior to antigen challenge; conditions: route intraduodenal; in short: as §1
[14] = system: Rattus norvegicus; assay: Inhibition of egg albumin-induced allergic bronchospasm in sensitized, spontaneously breathing and anesthesized Harlan-Wistar rat assessed as drop in pulmonary arterial blood pressure at 1.56 mg/kg administered intraduodenally 15 min prior to antigen challenge (reference value: 32.2 +/- 4.7 %); conditions: route intraduodenal; in short: as §1
[15] = system: Rattus norvegicus; assay: Inhibition of egg albumin-induced allergic bronchospasm in sensitized, spontaneously breathing and anesthesized Harlan-Wistar rat assessed as inhibition of control allergic bronchospasm response at 3.125 mg/kg administered intraduodenally 15 min prior to antigen challenge; conditions: route intraduodenal; in short: as §1
[16] = system: Rattus norvegicus; assay: Inhibition of egg albumin-induced allergic bronchospasm in sensitized, spontaneously breathing and anesthesized Harlan-Wistar rat assessed as drop in mean arterial blood pressure at 6.25 mg/kg administered intraduodenally 15 min prior to antigen challenge (reference value: 46.3 +/- 3.5 %); conditions: route intraduodenal; in short: as §1
[17] = system: Rattus norvegicus; assay: Inhibition of egg albumin-induced allergic bronchospasm in sensitized, spontaneously breathing and anesthesized Harlan-Wistar rat assessed as drop in mean arterial blood pressure at 3.125 mg/kg administered intraduodenally 15 min prior to antigen challenge (reference value: 46.3 +/- 3.5 %); conditions: route intraduodenal; in short: as §1
[18] = system: Rattus norvegicus; assay: Inhibition of egg albumin-induced allergic bronchospasm in sensitized, spontaneously breathing and anesthesized Harlan-Wistar rat assessed as inhibition of control allergic hypotension response at 3.125 mg/kg administered intraduodenally 15 min prior to antigen challenge; conditions: route intraduodenal; in short: as §1
[19] = system: Rattus norvegicus; assay: Inhibition of egg albumin-induced allergic bronchospasm in sensitized, spontaneously breathing and anesthesized Harlan-Wistar rat assessed as drop in mean arterial blood pressure at 1.56 mg/kg administered intraduodenally 15 min prior to antigen challenge (reference value: 46.3 +/- 3.5 %); conditions: route intraduodenal; in short: as §1
[20] = system: Rattus norvegicus; assay: Inhibition of egg albumin-induced allergic bronchospasm in sensitized, spontaneously breathing and anesthesized Harlan-Wistar rat assessed as inhibition of control allergic hypotension response at 6.25 mg/kg administered intraduodenally 15 min prior to antigen challenge; conditions: route intraduodenal; in short: as §1
[21] = system: Rattus norvegicus; assay: Inhibition of egg albumin-induced allergic bronchospasm in sensitized, spontaneously breathing and anesthesized Harlan-Wistar rat assessed as drop in mean arterial blood pressure at 12.5 mg/kg administered intraduodenally 15 min prior to antigen challenge (reference value: 46.3 +/- 3.5 %); conditions: route intraduodenal; in short: as §1
[22] = system: Rattus norvegicus; assay: Inhibition of egg albumin-induced allergic bronchospasm in sensitized, spontaneously breathing and anesthesized Harlan-Wistar rat assessed as drop in pulmonary arterial blood pressure at 3.125 mg/kg administered intraduodenally 15 min prior to antigen challenge (reference value: 32.2 +/- 4.7 %); conditions: route intraduodenal; in short: as §1
[23] = system: Rattus norvegicus; assay: Inhibition of egg albumin-induced allergic bronchospasm in sensitized, spontaneously breathing and anesthesized Harlan-Wistar rat assessed as drop in pulmonary arterial blood pressure at 6.25 mg/kg administered intraduodenally 15 min prior to antigen challenge (reference value: 32.2 +/- 4.7 %); conditions: route intraduodenal; in short: as §1
[24] = system: Rattus norvegicus; assay: Inhibition of egg albumin-induced allergic bronchospasm in sensitized, spontaneously breathing and anesthesized Harlan-Wistar rat assessed as inhibition of control allergic hypotension response at 12.5 mg/kg administered intraduodenally 15 min prior to antigen challenge; conditions: route intraduodenal; in short: as §1
[25] = system: Rattus norvegicus; assay: Inhibition of egg albumin-induced allergic bronchospasm in sensitized, spontaneously breathing and anesthesized Harlan-Wistar rat assessed as inhibition of control allergic bronchospasm response at 1.56 mg/kg administered intraduodenally 15 min prior to antigen challenge; conditions: route intraduodenal; in short: as §1
[26] = system: Rattus norvegicus; assay: Inhibition of egg albumin-induced allergic bronchospasm in sensitized, spontaneously breathing and anesthesized Harlan-Wistar rat assessed as drop in pulmonary arterial blood pressure at 50 mg/kg administered intraduodenally 15 min prior to antigen challenge (reference value: 32.2 +/- 4.7 %); conditions: route intraduodenal; in short: as §1
[27] = system: Rattus norvegicus; assay: Inhibition of egg albumin-induced allergic bronchospasm in sensitized, spontaneously breathing and anesthesized Harlan-Wistar rat assessed as inhibition of control allergic hypotension response compound administered intraduodenally 15 min prior to antigen challenge; conditions: in the assay text read “bronchospasm response” for “hypotension response”; in short: as §1
[28] = system: Rattus norvegicus; assay: Inhibition of egg albumin-induced allergic bronchospasm in sensitized, spontaneously breathing and anesthesized Harlan-Wistar rat assessed as inhibition of control allergic bronchospasm response at 12.5 mg/kg administered intraduodenally 15 min prior to antigen challenge; conditions: route intraduodenal; in short: as §1
[29] = system: Rattus norvegicus; assay: Inhibition of egg albumin-induced allergic bronchospasm in sensitized, spontaneously breathing and anesthesized Harlan-Wistar rat assessed as inhibition of control allergic bronchospasm response at 50 mg/kg administered intraduodenally 15 min prior to antigen challenge; conditions: route intraduodenal; in short: as §1
[30] = system: Rattus norvegicus; assay: Inhibition of egg albumin-induced allergic bronchospasm in sensitized, spontaneously breathing and anesthesized Harlan-Wistar rat assessed as inhibition of control allergic bronchospasm response compound administered intraduodenally 15 min prior to antigen challenge; in short: as §1

O=C([O-])c1cc(=O)c2c(OCC(O)COc3cccc4oc(C(=O)[O-])cc(=O)c34)cccc2o1.[Na+].[Na+] [CROMOLYN SODIUM]
inhibition in vivo at 2 mg/kg [1]: 13% | inhibition in vivo at 2 mg/kg [2]: 38.8% | inhibition in vivo at 2 mg/kg [3]: 63.8% | inhibition at 20 µM [4]: 75% | inhibition at 1.25 µM [5]: 20% | ED50 [6]: 0.6 mg/kg | inhibition at 5 µM [7]: 50% | inhibition in vivo at 2 mg/kg [8]: 22.4%

CCCCCCc1sc2nc(C(=O)[O-])nc([O-])c2c1C.O.[Na+].[Na+]
inhibition in vivo at 50 mg/kg [9]: 14% | inhibition in vivo at 12.5 mg/kg [10]: 21.6% | inhibition in vivo at 50 mg/kg [11]: 45% | inhibition in vivo at 1.56 mg/kg [12]: 0% | inhibition in vivo at 6.25 mg/kg [13]: 34.2% | inhibition in vivo at 1.56 mg/kg [14]: 42% | inhibition in vivo at 3.125 mg/kg [15]: 28.3% | inhibition in vivo at 6.25 mg/kg [16]: 38.4% | inhibition in vivo at 3.125 mg/kg [17]: 47.6% | inhibition in vivo at 3.125 mg/kg [18]: 15.4% | inhibition in vivo at 1.56 mg/kg [19]: 63.8% | inhibition in vivo at 6.25 mg/kg [20]: 28.8% | inhibition in vivo at 12.5 mg/kg [21]: 55.2% | inhibition in vivo at 3.125 mg/kg [22]: 27.6% | inhibition in vivo at 6.25 mg/kg [23]: 28% | inhibition in vivo at 12.5 mg/kg [24]: 0% | inhibition in vivo at 1.56 mg/kg [25]: 9.4% | inhibition in vivo at 50 mg/kg [26]: 14% | inhibition [27]: Dose-dependent effect | ED50 ([27]; intraduodenal): 3.8 mg/kg | inhibition in vivo at 12.5 mg/kg [28]: 41% | inhibition in vivo at 50 mg/kg [29]: 61.2% | inhibition [30]: Dose-dependent effect | ED50 ([30]; intraduodenal): 3.8 mg/kg

— ChEMBL document CHEMBL3244400, “Synthesis of 3,4-dihydro-4-oxothieno[2,3-d]pyrimidine-2-carboxylates, a new series of orally active antiallergy agents” (J Med Chem, 1979)
